Data reported in ChEMBL document CHEMBL4387720, “Lead generation of 1,2-dithiolanes as exon 19 and exon 21 mutant EGFR tyrosine kinase inhibitors” (Bioorg Med Chem Lett, 2019).

What was measured:
[1] = biological target: T1, Epidermal growth factor receptor (Homo sapiens, UniProt P00533); test: Inhibition of probe binding to wild type EGFR (unknown origin) using rabbit reticulate lysate system after 1 hr by luminescence assay
[2] = biological target: T2, Epidermal growth factor receptor (Homo sapiens, UniProt P00533, L858R)
T2 sequence (P00533 25-1210 L858R limits assumed): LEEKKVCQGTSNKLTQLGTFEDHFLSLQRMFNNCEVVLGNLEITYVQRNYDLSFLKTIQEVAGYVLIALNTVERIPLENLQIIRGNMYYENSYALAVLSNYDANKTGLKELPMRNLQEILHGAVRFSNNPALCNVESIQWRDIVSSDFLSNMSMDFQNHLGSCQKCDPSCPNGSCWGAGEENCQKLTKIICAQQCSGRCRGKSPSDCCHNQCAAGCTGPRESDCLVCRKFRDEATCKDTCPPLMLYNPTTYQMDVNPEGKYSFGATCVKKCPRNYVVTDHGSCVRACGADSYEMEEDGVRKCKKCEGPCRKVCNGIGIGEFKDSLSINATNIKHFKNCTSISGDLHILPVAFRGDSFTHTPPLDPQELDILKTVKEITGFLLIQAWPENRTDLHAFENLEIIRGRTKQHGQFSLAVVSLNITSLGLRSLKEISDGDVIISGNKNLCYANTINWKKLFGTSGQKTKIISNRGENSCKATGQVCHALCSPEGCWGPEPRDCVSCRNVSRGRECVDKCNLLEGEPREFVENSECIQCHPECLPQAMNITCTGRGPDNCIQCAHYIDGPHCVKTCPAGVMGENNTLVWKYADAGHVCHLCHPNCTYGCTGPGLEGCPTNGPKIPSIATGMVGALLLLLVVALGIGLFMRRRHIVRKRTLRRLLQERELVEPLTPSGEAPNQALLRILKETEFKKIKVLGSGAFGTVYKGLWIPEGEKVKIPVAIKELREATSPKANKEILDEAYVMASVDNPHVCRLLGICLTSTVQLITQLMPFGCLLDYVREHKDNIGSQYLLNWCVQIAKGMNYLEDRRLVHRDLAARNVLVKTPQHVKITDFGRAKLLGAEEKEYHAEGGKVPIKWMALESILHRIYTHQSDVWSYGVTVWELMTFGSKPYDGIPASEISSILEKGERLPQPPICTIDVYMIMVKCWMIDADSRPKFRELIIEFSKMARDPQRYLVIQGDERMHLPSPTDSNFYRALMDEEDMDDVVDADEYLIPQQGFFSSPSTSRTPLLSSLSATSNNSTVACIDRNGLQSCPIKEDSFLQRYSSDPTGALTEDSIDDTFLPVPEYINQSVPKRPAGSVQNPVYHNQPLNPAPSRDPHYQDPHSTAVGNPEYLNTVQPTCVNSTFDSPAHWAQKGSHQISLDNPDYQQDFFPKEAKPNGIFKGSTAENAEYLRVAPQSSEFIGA

[3] = biological target: Receptor tyrosine-protein kinase erbB-2 (Homo sapiens, UniProt P04626); test: Inhibition of probe binding to HER2 (unknown origin) using rabbit reticulate lysate system after 1 hr by luminescence assay
In short: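 Homogeneous competition binding in rabbit reticulocyte lysate with kinase expressed in the lysate. IC50 taken from a ten-point dose-response curve; value is the average of triplicate experiments.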

A549 [4] = test: cells; type: functional; conditions: Homo sapiens, A549, 48 h
NCI-H322M [5] = test: cells; type: functional; conditions: Homo sapiens, 48 h
CCRF-CEM [6] = test: cells; type: functional; conditions: Homo sapiens, 48 h
MOLT-4 [7] = test: cells; type: functional; conditions: Homo sapiens, MOLT-4, 48 h
NCI-H322M [8] = test: Cytotoxicity against human NCI-H322M cells assessed as reduction in measured protein incubated for 48 hrs by SRB assay; type: functional; conditions: read-out: LC50 (the source's name)
In short: (§1)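 Tested in the NCI-60 panel with a five-dose response curve, each value the mean of 2 experiments.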

NCI-H460 [9] = test: Cytotoxicity against human NCI-H460 cells assessed as reduction in measured protein incubated for 48 hrs by SRB assay; type: functional; conditions: NCI-H460, 48 h, read-out: LC50 (the source's name); in short: as §1
CCRF-CEM [10] = test: Cytotoxicity against human CCRF-CEM cells assessed as reduction in measured protein incubated for 48 hrs by SRB assay; type: functional; conditions: read-out: LC50 (the source's name); in short: as §1
MOLT-4 [11] = test: Cytotoxicity against human MOLT4 cells assessed as reduction in measured protein incubated for 48 hrs by SRB assay; type: functional; conditions: MOLT-4, 48 h, read-out: LC50 (the source's name); in short: as §1
A549 [12] = test: Therapeutic index, ratio of LC50 for human A549 cells to GI50 for human A549 cells; type: functional
In short: (§2)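 NCI-60 panel cell growth assay. Five-point dose-response curves; each value is the average of 2 experiments. […] Therapeutic index is calculated as LC50/GI50.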

NCI-H460 [13] = test: Therapeutic index, ratio of LC50 for human NCI-H460 cells to GI50 for human NCI-H460 cells; type: functional; in short: as §2
[14] = biological target: T2, Epidermal growth factor receptor; test: Binding affinity to human partial length EGFR L858R mutant (R669 to V1011 residues) expressed in bacterial expression system by kinomescan assay
In short: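 Competition binding against an immobilized active-site-directed ligand; bound kinase quantified by qPCR of its DNA tag. Kd taken from duplicate 11-point dose-response curves.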

[15] = biological target: Epidermal growth factor receptor (Homo sapiens, UniProt P00533, G719C); test: Binding affinity to human partial length EGFR G719C mutant (R669 to V1011 residues) expressed in bacterial expression system by KinomeScan assay
In short: (§3)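 Competition binding against an immobilized active-site-directed ligand. Bound kinase is quantified by qPCR of its DNA tag. Kd values come from duplicate 11-point dose-response curves.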

[16] = biological target: Epidermal growth factor receptor (Homo sapiens, UniProt P00533, G719S); test: Binding affinity to human partial length EGFR G719S mutant (R669 to V1011 residues) expressed in bacterial expression system by KinomeScan assay; in short: as §3
[17] = biological target: Epidermal growth factor receptor (Homo sapiens, UniProt P00533, L858R/T790M); test: Inhibition of human partial length EGFR L858R/T790M mutant (R669 to V1011 residues) expressed in mammalian expression system by competition binding assay based KinomeScan assay; in short: as §3
[18] = biological target: Epidermal growth factor receptor (Homo sapiens, UniProt P00533, S752-I759DEL); test: Binding affinity to human partial length EGFR S752-I759 deletion mutant expressed in bacterial expression system by KinomeScan assay; in short: as §3
[19] = biological target: Epidermal growth factor receptor (Homo sapiens, UniProt P00533, E746-A750DEL); test: Binding affinity to human partial length EGFR E746-A750 deletion mutant expressed in bacterial expression system by KinomeScan assay; in short: as §3
Sequence of Epidermal growth factor receptor (Homo sapiens, UniProt P00533, E746-A750DEL) (P00533 whole entry E746-A750del, looked up, the tested form may be a part): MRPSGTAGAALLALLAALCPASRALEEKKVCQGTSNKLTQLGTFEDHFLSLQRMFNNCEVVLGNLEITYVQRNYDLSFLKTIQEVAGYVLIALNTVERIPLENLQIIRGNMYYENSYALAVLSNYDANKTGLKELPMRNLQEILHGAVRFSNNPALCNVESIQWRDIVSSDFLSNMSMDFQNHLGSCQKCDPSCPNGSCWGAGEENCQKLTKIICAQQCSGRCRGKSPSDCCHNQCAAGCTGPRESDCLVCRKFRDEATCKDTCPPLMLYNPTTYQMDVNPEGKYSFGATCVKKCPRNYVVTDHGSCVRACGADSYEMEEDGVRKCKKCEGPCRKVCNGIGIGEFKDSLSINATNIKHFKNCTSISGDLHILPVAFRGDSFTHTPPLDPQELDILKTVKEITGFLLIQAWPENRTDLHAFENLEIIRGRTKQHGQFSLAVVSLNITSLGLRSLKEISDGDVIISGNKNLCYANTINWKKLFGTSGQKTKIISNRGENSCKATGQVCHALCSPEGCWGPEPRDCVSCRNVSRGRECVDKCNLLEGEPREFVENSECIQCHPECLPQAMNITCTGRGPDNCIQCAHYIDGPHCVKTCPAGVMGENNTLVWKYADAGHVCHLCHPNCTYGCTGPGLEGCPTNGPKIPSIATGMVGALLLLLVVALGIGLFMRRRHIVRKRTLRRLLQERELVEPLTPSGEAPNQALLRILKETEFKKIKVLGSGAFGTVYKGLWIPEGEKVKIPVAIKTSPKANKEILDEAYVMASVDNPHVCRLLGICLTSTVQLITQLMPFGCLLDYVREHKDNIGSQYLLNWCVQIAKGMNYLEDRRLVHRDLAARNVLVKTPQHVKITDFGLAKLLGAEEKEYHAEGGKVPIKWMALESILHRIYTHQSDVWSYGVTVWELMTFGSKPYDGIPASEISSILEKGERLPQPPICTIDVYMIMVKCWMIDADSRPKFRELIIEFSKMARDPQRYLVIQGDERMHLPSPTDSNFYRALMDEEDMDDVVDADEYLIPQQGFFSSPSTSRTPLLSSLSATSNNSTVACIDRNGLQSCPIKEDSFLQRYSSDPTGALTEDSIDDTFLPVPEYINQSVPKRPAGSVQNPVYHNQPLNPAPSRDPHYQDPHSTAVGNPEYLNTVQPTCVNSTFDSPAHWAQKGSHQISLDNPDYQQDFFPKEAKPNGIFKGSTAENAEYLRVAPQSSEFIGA

[20] = biological target: T1, Epidermal growth factor receptor; test: Binding affinity to human partial length wild type EGFR (R669 to V1011 residues) expressed in bacterial expression system by kinomescan assay; in short: as §3
[21] = biological target: Epidermal growth factor receptor (Homo sapiens, UniProt P00533, L747-T751DEL); test: Binding affinity to human partial length EGFR L747-T751del/Sins mutant expressed in bacterial expression system by KinomeScan assay; in short: as §3
[22] = biological target: Epidermal growth factor receptor (Homo sapiens, UniProt P00533, A750P/L747-E749DEL); test: Binding affinity to human partial length EGFR L747-E749del/A750P mutant expressed in bacterial expression system by KinomeScan assay; in short: as §3
Homo sapiens = species on record: Homo sapiens; test: Selectivity ratio, ratio of IC50 for probe binding to HER2 (unknown origin) to IC50 for probe binding to EGFR L858R mutant (unknown origin)
In short: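 Ratio of two IC50 values measured in the rabbit reticulocyte lysate competition binding assay: HER2 and EGFR L858R. Each IC50 comes from displacement of an active-site-dependent probe, read by luminescence, with a ten-point dose-response. Each IC50 is the average of triplicate experiments.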

[23] = biological target: Tyrosine-protein kinase BTK (Homo sapiens) (UniProt Q06187); test: Inhibition of probe binding to BTK (unknown origin) using rabbit reticulate lysate system at 250 nM after 1 hr by luminescence assay relative to control
[24] = biological target: Cytoplasmic tyrosine-protein kinase BMX (Homo sapiens) (UniProt P51813); test: Inhibition of probe binding to BMX (unknown origin) using rabbit reticulate lysate system at 250 nM after 1 hr by luminescence assay relative to control
[25] = biological target: Tyrosine-protein kinase ITK/TSK (Homo sapiens) (UniProt Q08881); test: Inhibition of probe binding to ITK (unknown origin) using rabbit reticulate lysate system at 250 nM after 1 hr by luminescence assay relative to control
Cytochrome P450 1A2 = Cytochrome P450 1A2 (Homo sapiens, UniProt P05177); test: Inhibition of CYP1A2 (unknown origin); type: ADME
Cytochrome P450 3A4 = Cytochrome P450 3A4 (Homo sapiens, UniProt P08684); test: Inhibition of CYP3A4 (unknown origin); type: ADME
Sequence of Cytochrome P450 3A4 (P08684 whole entry): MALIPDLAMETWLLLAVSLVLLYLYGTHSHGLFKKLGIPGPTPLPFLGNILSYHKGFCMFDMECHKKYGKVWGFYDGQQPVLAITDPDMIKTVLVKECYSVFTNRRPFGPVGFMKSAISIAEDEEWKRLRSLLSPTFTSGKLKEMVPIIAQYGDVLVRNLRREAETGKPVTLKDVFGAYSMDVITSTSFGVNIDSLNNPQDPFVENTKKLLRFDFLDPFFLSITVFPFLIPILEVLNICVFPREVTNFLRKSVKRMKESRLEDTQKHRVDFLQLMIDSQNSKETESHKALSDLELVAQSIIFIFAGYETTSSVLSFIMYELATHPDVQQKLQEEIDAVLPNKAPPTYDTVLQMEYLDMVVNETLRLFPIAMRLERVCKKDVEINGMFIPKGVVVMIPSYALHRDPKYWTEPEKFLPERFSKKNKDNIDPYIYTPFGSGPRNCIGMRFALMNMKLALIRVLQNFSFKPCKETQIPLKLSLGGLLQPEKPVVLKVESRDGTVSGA

Cytochrome P450 2B6 = Cytochrome P450 2B6 (Homo sapiens, UniProt P20813); test: Inhibition of CYP2B6 (unknown origin); type: ADME
Sequence of Cytochrome P450 2B6 (P20813 whole entry): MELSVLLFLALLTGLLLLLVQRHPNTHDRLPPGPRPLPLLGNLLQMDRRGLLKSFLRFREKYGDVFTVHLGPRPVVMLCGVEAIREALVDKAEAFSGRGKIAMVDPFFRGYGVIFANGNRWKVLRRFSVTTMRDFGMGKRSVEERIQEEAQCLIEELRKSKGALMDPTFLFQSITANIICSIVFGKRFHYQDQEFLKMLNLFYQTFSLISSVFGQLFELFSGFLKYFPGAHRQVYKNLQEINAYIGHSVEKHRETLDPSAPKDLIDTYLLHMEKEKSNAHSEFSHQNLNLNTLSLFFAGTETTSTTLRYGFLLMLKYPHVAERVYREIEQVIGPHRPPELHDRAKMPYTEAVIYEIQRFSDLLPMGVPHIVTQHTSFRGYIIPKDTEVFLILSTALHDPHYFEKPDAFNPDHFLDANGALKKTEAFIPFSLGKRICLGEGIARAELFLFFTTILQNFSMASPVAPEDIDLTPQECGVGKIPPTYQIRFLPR

Cytochrome P450 2C8 = Cytochrome P450 2C8 (Homo sapiens, UniProt P10632); test: Inhibition of CYP2C8 (unknown origin); type: ADME
Cytochrome P450 2C9 = Cytochrome P450 2C9 (Homo sapiens, UniProt P11712); test: Inhibition of CYP2C9 (unknown origin); type: ADME
Sequence of Cytochrome P450 2C9 (P11712 whole entry): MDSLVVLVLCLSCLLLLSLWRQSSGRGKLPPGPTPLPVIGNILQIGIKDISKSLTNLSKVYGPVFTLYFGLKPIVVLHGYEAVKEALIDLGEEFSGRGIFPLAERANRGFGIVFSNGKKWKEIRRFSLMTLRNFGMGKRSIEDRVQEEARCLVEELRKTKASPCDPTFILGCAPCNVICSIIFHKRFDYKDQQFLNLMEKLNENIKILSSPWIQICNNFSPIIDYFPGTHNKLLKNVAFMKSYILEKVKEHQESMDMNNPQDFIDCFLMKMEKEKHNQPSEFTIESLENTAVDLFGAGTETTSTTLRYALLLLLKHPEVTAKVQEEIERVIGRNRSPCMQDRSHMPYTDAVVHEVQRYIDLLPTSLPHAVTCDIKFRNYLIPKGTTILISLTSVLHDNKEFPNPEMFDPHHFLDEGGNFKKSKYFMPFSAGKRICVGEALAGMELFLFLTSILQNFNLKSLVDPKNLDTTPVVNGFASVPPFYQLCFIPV

Cytochrome P450 2C19 = Cytochrome P450 2C19 (Homo sapiens, UniProt P33261); test: Inhibition of CYP2C19 (unknown origin); type: ADME
[26] = Half life in human S9 fraction; type: ADME, subcellular
[27] = Half life in rat liver microsomes; type: ADME, Microsome
[28] = Half life in human liver microsomes; type: ADME, Microsome

T1 sequence (P00533 whole entry): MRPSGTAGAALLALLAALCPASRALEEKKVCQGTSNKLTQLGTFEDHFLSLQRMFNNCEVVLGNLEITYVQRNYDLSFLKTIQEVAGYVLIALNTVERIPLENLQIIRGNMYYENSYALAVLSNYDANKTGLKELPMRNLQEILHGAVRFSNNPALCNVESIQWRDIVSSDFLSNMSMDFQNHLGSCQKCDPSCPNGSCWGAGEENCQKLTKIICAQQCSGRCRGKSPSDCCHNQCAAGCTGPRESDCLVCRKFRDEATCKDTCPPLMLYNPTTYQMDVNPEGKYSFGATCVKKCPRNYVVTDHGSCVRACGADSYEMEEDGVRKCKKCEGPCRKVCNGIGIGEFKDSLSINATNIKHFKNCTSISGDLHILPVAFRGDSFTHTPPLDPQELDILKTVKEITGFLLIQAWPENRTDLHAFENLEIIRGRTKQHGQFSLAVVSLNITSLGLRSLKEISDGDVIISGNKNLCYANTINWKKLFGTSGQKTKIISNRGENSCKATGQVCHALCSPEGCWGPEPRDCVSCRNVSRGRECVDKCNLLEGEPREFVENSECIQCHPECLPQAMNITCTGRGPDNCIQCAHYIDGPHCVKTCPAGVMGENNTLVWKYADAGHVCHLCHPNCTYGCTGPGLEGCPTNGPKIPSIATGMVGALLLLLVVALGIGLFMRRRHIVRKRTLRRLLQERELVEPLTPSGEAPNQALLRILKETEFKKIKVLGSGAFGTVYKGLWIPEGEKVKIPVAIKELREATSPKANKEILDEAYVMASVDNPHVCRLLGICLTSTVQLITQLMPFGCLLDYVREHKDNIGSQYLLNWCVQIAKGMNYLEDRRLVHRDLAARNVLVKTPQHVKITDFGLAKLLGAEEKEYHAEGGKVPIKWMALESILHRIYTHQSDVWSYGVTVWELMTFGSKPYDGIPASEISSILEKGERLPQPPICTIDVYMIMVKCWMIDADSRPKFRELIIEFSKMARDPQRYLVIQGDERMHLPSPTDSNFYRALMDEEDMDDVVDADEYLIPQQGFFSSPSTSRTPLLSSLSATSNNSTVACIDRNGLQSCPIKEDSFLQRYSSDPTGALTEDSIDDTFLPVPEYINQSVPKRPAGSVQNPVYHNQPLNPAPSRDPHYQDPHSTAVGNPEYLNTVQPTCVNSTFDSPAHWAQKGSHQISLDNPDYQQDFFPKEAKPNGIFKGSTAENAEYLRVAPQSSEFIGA

Work on `CCOc1cc2ncc(C#N)c(Nc3ccc(OCc4cccc(F)c4)c(Cl)c3)c2cc1NC(=O)CC1CCSS1` (stereo not given) yielded an IC50 [1] of 120 nM, an IC50 [2] of 10.9 to 11 nM and an IC50 [3] of 160 nM. For the same compound, the GI50 (A549 [4]) was 540 nM, the GI50 (NCI-H322M [5]) was 600 nM and the GI50 (CCRF-CEM [6]) was 150 nM. The GI50 (MOLT-4 [7]) was 160 nM, the CC50 (NCI-H322M [8]) was greater than 25 µM and the CC50 (NCI-H460 [9]) was 1950 nM. It also gave a CC50 (CCRF-CEM [10]) greater than 25 µM, a CC50 (MOLT-4 [11]) greater than 25 µM and a TI (A549 [12]) of 6.2. For the same compound, the TI (NCI-H460 [13]) was 4.1, the Kd [14] was 9.6 nM and the Kd [15] was 5.7 nM. It also gave a Kd [16] of 14 nM, a Kd [17] of 10 µM and a Kd [18] of 10 nM. For the same compound, the Kd [19] was 48 nM, the Kd [20] was 120 nM and the Kd [21] was 13 nM. For the same compound, the Kd [22] was 7.9 nM, the Ratio IC50 (Homo sapiens) was 14.7 and the inhibition [23] was 0%. For the same compound, the inhibition [24] was 10%, the inhibition [25] was 0% and the IC50 (Cytochrome P450 1A2) was greater than 50 µM. The IC50 (Cytochrome P450 3A4) was greater than 50 µM, the IC50 (Cytochrome P450 2B6) was greater than 50 µM and the IC50 (Cytochrome P450 2C8) was greater than 50 µM. For the same compound, the IC50 (Cytochrome P450 2C9) was greater than 50 µM, the IC50 (Cytochrome P450 2C19) was greater than 50 µM and the half-life [26] was 60 min. The half-life [27] was 57.3 min and the half-life [28] was 86.1 min.
